The nature of data set [1]: Cytotoxicity against human MA9.3 cells after 48 hrs by MTT assay. It is filed as functional, cell-based. The method, boiled down:
(§1)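 Cells seeded at 4 × 10^4/well and held overnight at 37°C. Exposed 48 h to freshly dissolved compound. Cells were then pelleted, the medium replaced with fresh medium holding MTT (5 mg/mL stock), and incubated 4 h. Formazan dissolved in DMSO and read at 575 nm. IC50 from a four-parameter sigmoid fit. Triplicates, assay run twice. MA9.3RAS (MLL-AF9 + NrasG12D-transformed CD34+ cells) grown in IMDM with 20% bovine calf serum. Cord-blood CD34+ cells grown in the same medium plus SCF, IL-3, IL-6, Flt-3L and TPO.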

A short description of data set [2]: Selectivity ratio of IC50 for human primary CD34+ blood stem cells to IC50 for human MA9.3 cells. The settings on record: primary CD34+ blood stem cells versus MA9.3 cells, read-out: Ratio IC50.
A short description of data set [3]: Decrease in ROS level in human MA9.3 cells assessed as fluorescence intensity at 20 uM DCF fluorescence assay (reference value: 1.06 +/- 0.13 no_unit). It is filed as functional.
For the next data set, the species on record is Homo sapiens. Briefly: Decrease in ROS level in human MA9.3 cells at 20 uM DCF fluorescence assay. The class given is functional, cell-based. The settings on record: TDE = time-dependent effect. The method, boiled down: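 Actively growing MA9.3RAS cells suspended in 1× HBSS at 4×10^5 cells/ml. DCF-DA added to 10 μM final, with HBSS alone as blank. Compound added in HBSS to 20 μM final. Plate held at 37°C and fluorescence (ex 485/em 535 nm) read every 15 min for 1 h, with light exposure limited. Mean ± SD of six replicates, unpaired t-test.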

The nature of data set [4]: Decrease in KEAP1 protein expression in human MA9.3 cells at 20 uM after 24 hrs relative to control.
Data set [5] in a line: Cytotoxicity against human CD34-positive blood stem/progenitor cells after 48 hrs by MTT assay. The class given is cell-based. In a few lines:
as §1

Where only a bound is given, the exact number is not on record here.

As to `NC1=CC(=O)C=CC1=O`, in data set [1], it took 16 µM to reach half-maximal inhibition (IC50).
In the case of `CN(CC(=O)Nc1cc(O)ccc1O)C1CCCCC1`, in data set [2], the selectivity ratio was 3.8. Also, the 50% inhibitory concentration (IC50) in data set [1] was found to be 9 µM.
`O=C(CSc1ccccc1)Nc1cc(O)ccc1O` came in with an IC50 in data set [1] of 5 µM.
On the same count and under the same terms, to `O=C(COc1ccccc1)Nc1cc(O)ccc1O` belongs 3 µM; to `O=C(CNc1ccccc1)Nc1cc(O)ccc1O`, 13 µM.
On the same count and under the same terms, to `CN(CC(=O)Nc1cccc(O)c1)c1ccccc1` belongs more than 100 µM.
Consider `O=C(CNC1CCCCC1)Nc1cc(O)ccc1O`, for which, in data set [3], the Flu intensity is 4.31. The selectivity ratio in data set [2] worked out at 11.5. In addition, in data set [1], 2 µM corresponded to half-maximal inhibition (IC50). The Activity entry in the data set filed under Homo sapiens was “tde”; in data set [5], “Non-toxic”. In addition, in data set [4], the Ratio came out at 0.65.
In the case of `CN(CC(=O)Nc1cc(O)ccc1O)c1ccccc1`, in data set [2], the selectivity ratio amounted to 2. The compound further displayed an IC50 in data set [1] of 6 µM.
In data set [1], `COc1ccc(OC)c(NC(=O)CN(C)c2ccccc2)c1` displayed an IC50 of more than 100 µM.
As to `C=C1C(=O)O[C@@H]2[C@H]3O[C@]3(C)CC/C=C(\C)CC[C@@H]12`, the selectivity ratio in data set [2] stood at 2.1. In data set [1], this compound showed a concentration for half-maximal inhibition (IC50) of 3 µM.
`CC(=O)Nc1cc(O)ccc1O` returned an IC50 in data set [1] of 35 µM. This counts as double-digit micromolar.
In data set [1], `CN(CC(=O)NC1=CC(=O)C=CC1=O)c1ccccc1` registered an IC50 of 21 µM. This IC50 lies about 1.7-fold lower than the previous one.
In data set [1], `CCCN(C)CC(=O)Nc1cc(O)ccc1O` came in with a 50% inhibitory concentration (IC50) of 18 µM.
Same read-out and setting: to `O=C(CO)Nc1cc(O)ccc1O` belongs 12 µM.
Take `COc1cc(/C=C/C(=O)N2CCC=CC2=O)cc(OC)c1OC` [PIPLARTINE]: the selectivity ratio in data set [2] amounted to 3.7. The same compound returned an IC50 in data set [1] of 2 µM.
`CN(CC(=O)Nc1ccccc1O)c1ccccc1` had an IC50 in data set [1] of more than 100 µM.

The record behind these values is ChEMBL document CHEMBL3351603, “Design of a hydrogen peroxide-activatable agent that specifically targets cancer cells” (Bioorg Med Chem, 2014).
